This is an account of results in ChEMBL document CHEMBL1123626, “Novel irreversible ligands specific for "peripheral" type benzodiazepine receptors: (+/-)-, (+)-, and (-)-1-(2-chlorophenyl)-N-(1-methylpropyl)-N- (2-isothiocyanatoethyl)-3-isoquinolinecarboxamide and 1-(2-isothiocyanatoethyl)-7-chloro-1,3-dihydro-5-(4-chlorophenyl )-2H-1,4-benzodiazepin-2-one” (J Med Chem, 1987).

Molecules are shown by their SMILES.

The nature of test [1]: Inhibition of [3H]-Ro- 5-4864 binding to Peripheral Benzodiazepine Receptor of rat brain (255 mg protein).
A short description of test [2]: Inhibition of [3H]-PK 11195 binding to Peripheral Benzodiazepine Receptor of rat brain tissue (263 mg protein).
A short description of test [3]: Inhibition of [3H]-Ro- 5-4864 binding to Peripheral Benzodiazepine Receptor of rat kidney (62 mg protein).
Test [4] is described as follows: Inhibition of [3H]-PK 11195 binding to Peripheral Benzodiazepine Receptor of rat kidney tissue (50 mg protein).
Test [5] is described as follows: Inhibition of [3H]-PK 11195 binding to Peripheral Benzodiazepine Receptor of rat kidney tissue (22 mg protein). Put shortly:
(§1)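 Kidneys from male Sprague-Dawley rats (150-200 g), decapitated, were decapsulated, minced, and homogenized in ice-cold 50 mM potassium phosphate (pH 7.0). The homogenate was spun at 23000 g for 20 min at 4 °C and the pellet resuspended. Tritiated radioligand was used at 1 nM against six inhibitor concentrations in triplicate. IC50 and pseudo Hill coefficient are given as means of two experiments.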

Test [6] is described as follows: Inhibition of [3H]-PK 11195 binding to Peripheral Benzodiazepine Receptor of rat brain tissue (110 mg protein). In a few lines:
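Brain membrane binding used 1 nM tritiated radioligand, with six inhibitor concentrations each run in triplicate. Protein per assay was as specified. IC50 in nmol/L and pseudo Hill coefficient are reported as means of two independent experiments.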

Test [7] in a line: Inhibition of [3H]-Ro- 5-4864 binding to Peripheral Benzodiazepine Receptor of rat kidney (110 mg protein). Put shortly: as §1
Test [8] can be described thus: Inhibition of [3H]-Ro- 5-4864 binding to Peripheral Benzodiazepine Receptor of rat kidney (22 mg protein). Put shortly:
as §1

Test [9] in a line: Inhibition of [3H]-PK 11195 binding to Peripheral Benzodiazepine Receptor of rat kidney tissue (110 mg protein). In a few lines: as §1

For the molecule `O=C1CN=C(c2ccc(Cl)cc2)c2cc(Cl)ccc2N1CCN=C=S`, the IC50 in test [1] was 2.1 nM l-1; in test [2], 2.1 nM l-1; in [3] it was 1.2 nM l-1; in test [4], 1.2 nM l-1.
With `CCC(C)N(CCN=C=S)C(=O)c1cc2ccccc2c(-c2ccccc2Cl)n1` (racemic), the IC50 was determined as 3 nM l-1 in test [1], 15 nM l-1 in [2], 2 nM l-1 in test [3] and 2.9 nM l-1 in [4].
Turning to `CCC(C)N(CCN=C=S)C(=O)c1cc2ccccc2c(-c2ccccc2Cl)n1` (single isomer, unassigned; (-)), the IC50 was found to be 3.9 nM l-1 in test [5], 10 nM l-1 in test [6], 6.3 nM l-1 in test [7] and 2.9 nM l-1 in test [8].
In the case of `CCC(C)N(CCN=C=S)C(=O)c1cc2ccccc2c(-c2ccccc2Cl)n1` (stereo in doubt; 11b), the IC50 in test [5] was 1.6 nM l-1; in test [7], 2.9 nM l-1; in test [9], 3.5 nM l-1; in test [8], 1.2 nM l-1.
